Measured values as given in ChEMBL document CHEMBL1150054, “Studies on the synthesis of sesquiterpene lactones, 14. Syntheses of (-)-arbusclin D and (+)-4-EPI-arbusclin D: the stereochemical assignment of arbusclin D” (1992).
Activity calls are given as the source filed them. The rule behind the calls is not given here.

Experiments:
P388 [1] = experiment: Growth inhibition of mouse P388 cells at 0.01 ug/mL after 48 hrs relative to control; type: functional; details: P388, 48 h, read-out: GI
Procedure, shortened: (§1)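 P-388 murine lymphocytic leukemia cells incubated with compound 48 h at 37° under humidified 5% CO2; cells counted by Coulter counter. Inhibitory ratio (%) = (1 − (T − C0)/(C − C0)) × 100, where T is the count with compound, C the count without compound and C0 the count at culture start.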

P388 [2] = experiment: Growth inhibition of mouse P388 cells at 0.1 ug/mL after 48 hrs relative to control; type: functional; details: P388, 48 h, read-out: GI; procedure, shortened: as §1
P388 [3] = experiment: Growth inhibition of mouse P388 cells at 1 ug/mL after 48 hrs relative to control; type: functional; details: P388, 48 h, read-out: GI; procedure, shortened: as §1
Echinochloa frumentacea [4] = experiment: Growth regulatory activity in Echinochloa frumentacea assessed as inhibition of stem growth at 500 ppm after 10 days; type: functional, organism-based
Brassica juncea [5] = experiment: Growth regulatory activity in Brassica juncea assessed as complete inhibition of root growth at 1000 ppm after 10 days; type: functional, organism-based
Brassica juncea [6] = experiment: Growth regulatory activity in Brassica juncea assessed as complete inhibition of root growth at 500 ppm after 10 days; type: functional, organism-based
Cucumis sativus [7] = experiment: Growth regulatory activity in Cucumis sativus assessed as complete inhibition of stem growth at 250 ppm after 10 days; type: functional, organism-based
Echinochloa frumentacea [8] = experiment: Growth regulatory activity in Echinochloa frumentacea assessed as complete inhibition of root growth at 500 ppm after 10 days; type: functional, organism-based
Cucumis sativus [9] = experiment: Growth regulatory activity in Cucumis sativus assessed as complete inhibition of stem growth at 500 ppm after 10 days; type: functional, organism-based
Cucumis sativus [10] = experiment: Growth regulatory activity in Cucumis sativus assessed as complete inhibition of root growth at 250 ppm after 10 days; type: functional, organism-based
Echinochloa frumentacea [11] = experiment: Growth regulatory activity in Echinochloa frumentacea assessed as complete inhibition of stem growth at 1000 ppm after 10 days; type: functional, organism-based
Brassica juncea [12] = experiment: Growth regulatory activity in Brassica juncea assessed as inhibition of stem growth at 500 ppm after 10 days; type: functional, organism-based
Cucumis sativus [13] = experiment: Growth regulatory activity in Cucumis sativus assessed as complete inhibition of stem growth at 1000 ppm after 10 days; type: functional, organism-based
Brassica juncea [14] = experiment: Growth regulatory activity in Brassica juncea assessed as complete inhibition of stem growth at 1000 ppm after 10 days; type: functional, organism-based
Cucumis sativus [15] = experiment: Growth regulatory activity in Cucumis sativus assessed as complete inhibition of root growth at 500 ppm after 10 days; type: functional, organism-based
Echinochloa frumentacea [16] = experiment: Growth regulatory activity in Echinochloa frumentacea assessed as complete inhibition of root growth at 1000 ppm after 10 days; type: functional, organism-based
Cucumis sativus [17] = experiment: Growth regulatory activity in Cucumis sativus assessed as complete inhibition of root growth at 1000 ppm after 10 days; type: functional, organism-based
Brassica juncea [18] = experiment: Growth regulatory activity in Brassica juncea assessed as inhibition of root growth at 250 ppm after 10 days; type: functional, organism-based
Brassica juncea [19] = experiment: Growth regulatory activity in Brassica juncea assessed as inhibition of stem growth at 250 ppm after 10 days; type: functional, organism-based
P388 [20] = experiment: Growth inhibition of mouse P388 cells at 10 ug/mL after 48 hrs relative to control; type: functional; details: P388, 48 h, read-out: GI; procedure, shortened: as §1
Cucumis sativus [21] = experiment: Growth regulatory activity in Cucumis sativus assessed as complete inhibition of root growth at 100 ppm after 10 days; type: functional, organism-based
Cucumis sativus [22] = experiment: Growth regulatory activity in Cucumis sativus assessed as inhibition of stem growth at 250 ppm after 10 days; type: functional, organism-based
Echinochloa frumentacea [23] = experiment: Growth regulatory activity in Echinochloa frumentacea assessed as complete inhibition of root growth at 250 ppm after 10 days; type: functional, organism-based
Echinochloa frumentacea [24] = experiment: Growth regulatory activity in Echinochloa frumentacea assessed as inhibition of stem growth at 1000 ppm after 10 days; type: functional, organism-based
Cucumis sativus [25] = experiment: Growth regulatory activity in Cucumis sativus assessed as inhibition of root growth at 250 ppm after 10 days; type: functional, organism-based
Brassica juncea [26] = experiment: Growth regulatory activity in Brassica juncea assessed as inhibition of root growth at 1000 ppm after 10 days; type: functional, organism-based
Cucumis sativus [27] = experiment: Growth regulatory activity in Cucumis sativus assessed as inhibition of root growth at 500 ppm after 10 days; type: functional, organism-based
Echinochloa frumentacea [28] = experiment: Growth regulatory activity in Echinochloa frumentacea assessed as inhibition of root growth at 1000 ppm after 10 days; type: functional, organism-based
Brassica juncea [29] = experiment: Growth regulatory activity in Brassica juncea assessed as inhibition of root growth at 500 ppm after 10 days; type: functional, organism-based
Echinochloa frumentacea [30] = experiment: Growth regulatory activity in Echinochloa frumentacea assessed as inhibition of root growth at 500 ppm after 10 days; type: functional, organism-based
Echinochloa frumentacea [31] = experiment: Growth regulatory activity in Echinochloa frumentacea assessed as inhibition of stem growth at 250 ppm after 10 days; type: functional, organism-based
Brassica juncea [32] = experiment: Growth regulatory activity in Brassica juncea assessed as complete inhibition of root growth at 250 ppm after 10 days; type: functional, organism-based
Brassica juncea [33] = experiment: Growth regulatory activity in Brassica juncea assessed as complete inhibition of stem growth at 500 ppm after 10 days; type: functional, organism-based
Echinochloa frumentacea [34] = experiment: Growth regulatory activity in Echinochloa frumentacea assessed as complete inhibition of stem growth at 500 ppm after 10 days; type: functional, organism-based
Cucumis sativus [35] = experiment: Growth regulatory activity in Cucumis sativus assessed as inhibition of root growth at 100 ppm after 10 days; type: functional, organism-based
Cucumis sativus [36] = experiment: Growth regulatory activity in Cucumis sativus assessed as inhibition of stem growth at 100 ppm after 10 days; type: functional, organism-based

Row | Structure (SMILES) | inhibition of growth at 0.1 µg/mL (P388 [2]) | inhibition of growth at 1 µg/mL (P388 [3]) | Activity (Brassica juncea [5]) | Activity (Brassica juncea [6]) | Activity (Echinochloa frumentacea [8]) | Activity (Cucumis sativus [9]) | Activity (Echinochloa frumentacea [11]) | Activity (Cucumis sativus [13]) | Activity (Brassica juncea [14]) | Activity (Cucumis sativus [15]) | Activity (Echinochloa frumentacea [16]) | Activity (Cucumis sativus [17]) | inhibition of growth at 10 µg/mL (P388 [20]) | Activity (Cucumis sativus [27]) | also measured
1 | COc1cccc2c1C(=O)c1c(O)c3c(c(O)c1C2=O)C[C@@](O)(C(=O)CO)C[C@@H]3O[C@H]1C[C@H](N)[C@H](O)[C@H](C)O1 [DOXORUBICIN] | 99% | 105% |  |  |  |  |  |  |  |  |  |  |  |  | inhibition of growth at 0.01 µg/mL (P388 [1]): 38%
2 | C[C@@H]1C(=O)O[C@H]2C1CC[C@@]1(C)CCC[C@@](C)(O)[C@H]21 (stereo not given in full) |  |  | Active | Active | Active | Active | Active | Active | Active | Active | Active | Active |  |  | Activity (Echinochloa frumentacea [4]): Active; Activity (Cucumis sativus [7]): Active; Activity (Cucumis sativus [10]): Active; Activity (Brassica juncea [12]): Active
3 | C[C@]12CCC[C@@](C)(O)[C@@H]1[C@H]1OC(=O)C(CCl)=C1CC2 | 26% | 65% | Active | Active | Active | Active | Active | Active | Active | Active | Active | Active | 103% |  | Activity (Echinochloa frumentacea [4]): Active; Activity (Brassica juncea [18]): Active; Activity (Brassica juncea [19]): Active; Activity (Cucumis sativus [21]): Active; Activity (Cucumis sativus [10]): Active; Activity (Brassica juncea [12]): Active; Activity (Cucumis sativus [22]): Active; Activity (Echinochloa frumentacea [23]): Active
4 | C[C@]12CCC[C@@](C)(O)[C@@H]1[C@H]1OC(=O)C(CO)=C1CC2 |  |  |  |  |  |  |  |  |  |  |  | Active |  | Active | Activity (Echinochloa frumentacea [24]): Active; Activity (Cucumis sativus [25]): Active; Activity (Brassica juncea [26]): Active; Activity (Echinochloa frumentacea [28]): Active
5 | C[C@]12CCC[C@@](C)(O)[C@@H]1[C@H]1OC(=O)C(CBr)=C1CC2 | 3% | 44% | Active |  |  |  | Active | Active | Active |  | Active |  | 102% | Active | Activity (Brassica juncea [29]): Active; Activity (Echinochloa frumentacea [30]): Active
6 | CC(=O)OCC1=C2CC[C@@]3(C)CCC[C@@](C)(O)[C@@H]3[C@H]2OC1=O |  |  | Active |  |  |  |  |  | Active |  |  |  |  |  | Activity (Echinochloa frumentacea [31]): Active
7 | C=C1C(=O)O[C@@H]2[C@@H]3[C@](C)(CCC[C@@]3(C)O)CC[C@@H]12 [ARBUSCULIN A] | 2% | 45% | Active | Active | Active | Active | Active | Active | Active | Active | Active | Active | 101% | Active | Activity (Brassica juncea [32]): Active; Activity (Brassica juncea [33]): Active; Activity (Echinochloa frumentacea [34]): Active; Activity (Cucumis sativus [25]): Active; Activity (Brassica juncea [19]): Active; Activity (Cucumis sativus [35]): Active; Activity (Cucumis sativus [36]): Active; Activity (Cucumis sativus [22]): Active
